CHRM5 PAM: positive allosteric modulators of human muscarinic M5 receptor; P08912; CHO-K1 hM5, Fluo-8 calcium, ACh EC20 PAM; 0% = ACh EC20, 100% = ACh EC100; activation, % at 3 µM; AID 624038; hit rate 0.3% among 360,000;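 active = activation above the run cutoff, the mean activation of all test compounds plus 3 SD, cut at about 18% in these data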
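Assay system: CHO-K1 hM5 cells / Incubation: Fluo-8 loading 80 min at 37 °C plus 30 min room temperature / Technique: Fluo-8 calcium dye fluorescence, kinetic read / Repeats: single replicate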
CHRM4 agonist: agonists of human muscarinic M4 receptor (CHRM4); P08173; AID 624127; activation, % at 3 µM; CHO-K1 hM4/Gqi5, Fluo-8 calcium fluorescence; vehicle 0%, full acetylcholine response 100%; hit rate 0.14% among 360,000;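 active = activation above the run mean over all test wells plus 3 SD, cut at about 32% in these data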;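 also: peak over basal fluorescence ratio per well then scaled between controls; 0% = DMSO wells and 100% = acetylcholine at EC100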
Target sequence (P08173 whole entry, looked up): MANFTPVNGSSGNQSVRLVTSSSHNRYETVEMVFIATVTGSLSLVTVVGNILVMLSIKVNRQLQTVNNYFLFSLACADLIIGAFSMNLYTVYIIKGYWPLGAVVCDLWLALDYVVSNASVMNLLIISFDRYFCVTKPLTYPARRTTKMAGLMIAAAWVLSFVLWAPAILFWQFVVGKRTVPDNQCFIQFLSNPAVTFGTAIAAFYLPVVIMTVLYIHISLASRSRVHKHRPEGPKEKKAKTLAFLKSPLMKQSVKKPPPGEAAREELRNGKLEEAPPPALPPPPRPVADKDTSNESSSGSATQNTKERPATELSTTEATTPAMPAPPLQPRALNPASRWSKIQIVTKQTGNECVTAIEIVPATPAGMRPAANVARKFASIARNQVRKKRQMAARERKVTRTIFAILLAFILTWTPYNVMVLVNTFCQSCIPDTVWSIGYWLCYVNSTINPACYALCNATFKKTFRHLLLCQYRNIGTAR
M5 antag: antagonists of human muscarinic M5 receptor (CHRM5) | CHO-hM5 cells, Fluo-8 calcium fluorescence, ACh EC80 | inhibition, % at 3 µM | P08912 | hit rate 0.59% among 360,000 | AID 624040;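 active = inhibition above a per-plate cutoff, the mean of that plate's test compounds plus 3 SD, cut at about 27% in these data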;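 also: 0% = acetylcholine EC80 with DMSO and 100% = DMSO without agonist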
CHRM4 PAM: potentiates acetylcholine response at human M4 receptor. activation, % at 3 µM. P08173. hit rate 0.4% among 360,000. CHO-K1 hM4/Gqi5, Fluo-8 calcium fluorescence, ACh EC20; 0% = ACh EC20, 100% = maximal ACh;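 active = activation above its plate's cutoff, the mean activation of sample wells plus 3 SD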
M4 antag: blocks acetylcholine activation of human M4 receptor; CHO-hM4 cells, ACh EC80, Fluo-8 calcium fluorescence; hit rate 0.73% among 360,000; P08173; inhibition, % at 3 µM;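 active = inhibition above its plate's cutoff, the mean inhibition of sample wells plus 3 SD, cut at about 27% in these data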;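 also: 0% = acetylcholine EC80 with DMSO and 100% = DMSO without agonist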
M5 ag: agonists of human muscarinic M5 receptor (CHRM5). activation, % at 3 µM. P08912. CHO-K1 hM5 cells, Fluo-8 calcium fluorescence; 0% DMSO wells, 100% maximal acetylcholine response. hit rate 0.19% among 360,000. AID 624037;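 active = activation above the run's mean over test compounds plus 3 SD, cut at about 23% in these data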;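 also: signal is peak over basal fluorescence ratio across the kinetic read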
Numbers without * were called inactive. Most compounds without a hit are left out; they make up all but 1.8% or so of the library.

SMILES | CHRM5 PAM | CHRM4 agonist | M5 antag | CHRM4 PAM | M4 antag | M5 ag
Cn1nnnc1SCC(=O)Nc1ccccc1[N+](=O)[O-] | 2 | 1 | -4 | 5 | -8 | -4
COCOCCn1cc(CN2CCS(=O)(=O)N(Cc3ccc(-c4cccc(N(C)C)c4)cc3)C(C(C)C)C2=O)nn1 (centres undefined) | -1 | 3 | 15 | -4 | 3 | 0
c1ccc(Cn2nnc3c(N4CCCC4)ncnc32)cc1 | 6 | 4 | 5 | 21* | -6 | 4
NC(Cc1ccc(C(F)(F)F)cc1)c1csc(Nc2ccccn2)n1 (centres undefined) | 1 | 41* | 5 | 0 | -3 | 5
COc1ccc(Cl)cc1NC(=O)CSc1sc2c(O)cc(=O)[nH]c2c1C#N | 15 | 7 | 19 | 23* | 4 | -1
O=C(O)CSc1cc(C(=O)c2ccccc2O)cn2c(=O)c3c4c(sc3nc12)CCCC4 | 7 | 1 | 6 | 33* | 9 | -2
O=C1[C@@H]2Cc3c([nH]c4ccccc34)CN2C(=O)CN1CCCO | -2 | 0 | 6 | 6 | 1 | -2
Cc1c(NC(=O)C(C)OC(=O)c2cc(Cl)ccc2O)c(=O)n(-c2ccccc2)n1C (centres undefined) | -10 | 1 | 15 | 4 | -6 | -2
Cc1cc(C)nc(SCc2nnc(SCC(N)=O)o2)n1 | 9 | 2 | -4 | 0 | 4 | 0
Cc1ccc(NC2=NCC(=O)N2Cc2ccc3c(c2)OCO3)c(C)c1 | 6 | 3 | -8 | 5 | -8 | 1
CN(C)CCCOC(=O)N1c2ccccc2C=Cc2ccccc21 | -17 | 9 | 81* | -17 | 67* | -6
COc1ccc(NC(=S)NCCc2ccc(S(N)(=O)=O)cc2)c(OC)c1 | -20 | 17 | 27* | -11 | 3 | 0
CCOC(=O)C1CCCN(S(=O)(=O)c2ccc(S(=O)(=O)N(CC)CC)cc2)C1 (centres undefined) | -28 | 14 | 33* | -20 | 12 | -2
O=C1NC(=Nc2ccccc2)S/C1=C\c1cccnc1 | -7 | 2 | 22 | -1 | -4 | 1
CCN(CC)C(=O)C1CCN(Cc2ccc(Br)cc2)CC1 | 10 | 2 | 0 | 23 | 32* | -3
CCOC(=O)c1c(C)[nH]c(C(C)=NNC(=O)c2cccs2)c1C | -7 | 1 | 0 | 7 | 8 | 4
Cc1ccc(NC(=O)CNc2ccc(Cl)c(Cl)c2)cc1S(=O)(=O)N(C)C | -14 | 27 | 24 | -11 | 33* | 9
CCN(CC#CCC1(O)c2ccccc2-c2ccccc21)C(C)C | -50 | 1 | 39* | -14 | 35* | -14
S=C1NCN(Cc2ccccc2)CN1C1CCCCC1 | 21* | 1 | -9 | 0 | 0 | -1
CN(C(=O)CO/N=C/c1ccc(OC(F)F)cc1)C1CCS(=O)(=O)C1 (centres undefined) | 19* | 1 | -6 | 1 | -2 | 4
CCNC(=S)NC1CC2CCC(C1)N2Cc1ccccc1 (centres undefined) | -8 | 0 | 11 | -7 | 5 | -6
O=C(CN1C(=O)COc2ccccc21)NCc1ccc(C(=O)O)cc1 | -5 | 2 | 3 | 10 | 28* | 3
O=C(O)c1cccc(Cn2c(Cl)c(/C=N/NC(=O)c3cccc(O)c3)sc2=O)c1 | 6 | 0 | -16 | 12 | 33* | 5
CCOC(=O)CN(C(=O)CSc1nnc(CNc2ccc(F)cc2)o1)c1ccccc1 | -3 | 3 | -10 | 5 | 1 | -2
CC1CCCN(CCOc2ccc(Br)cc2)C1 (centres undefined) | -1 | 4 | 4 | 12 | -8 | -3
SMILES | CHRM5 PAM | CHRM4 agonist | M5 antag | CHRM4 PAM | M4 antag | M5 ag
c1ccc(-c2cc(-c3nc4ccccc4[nH]3)c3ccccc3n2)cc1 | -18 | 12 | 29* | -17 | 24 | 0
Cc1cc(Cl)ccc1NC(=S)NCc1ccc(S(N)(=O)=O)cc1 | -2 | 1 | 1 | -5 | 6 | -3
O=C(CCN1CCN(Cc2ccccc2)CC1)Nc1ccc(OCc2ccccc2)cc1 | -13 | 20 | 21 | -30 | 54* | 0
COc1ccc(NC(=O)CN(C)C(=O)c2ccc(NS(=O)(=O)c3ccc(F)cc3)cc2)cc1 | 2 | 0 | 9 | 3 | 0 | 0
N#C/C(=N\Nc1ccc(S(=O)(=O)N2CCCCCC2)cc1)C(N)=S | -17 | 12 | 30* | -7 | -5 | 4
CCCCCCCCNc1ncnc2ccccc12 | -15 | 9 | 43* | -19 | 27* | 3
Cc1ccc(C)c(NC(=O)C(=O)NCC2CCCN2S(=O)(=O)c2cccs2)c1 (centres undefined) | -3 | 5 | -3 | -3 | -12 | 0
O=[N+]([O-])c1cc(Cl)cc(/C=N/n2cnnc2)c1O | 25* | 7 | 4 | 10 | -7 | 15
CCCCCCCCCCCCCCCCn1cc[n+](C)c1 | -21 | 2 | 48* | -17 | 30* | -6
COc1cccc(N2CCN(c3ccc([N+](=O)[O-])cn3)CC2)c1 | 11 | 1 | 22 | 17* | -1 | -1
Cc1ccc(S(=O)(=O)N(C)C[C@H]2OCCCC[C@@H](C)Oc3ccc(N(C)C)cc3C(=O)N([C@H](C)CO)C[C@@H]2C)cc1 | 0 | 0 | -1 | 1 | -4 | 0
CCCCc1c(-c2cccc(OC)c2)ncn1CCc1ccccc1OC | -22 | 9 | 33* | -14 | 41* | -1
COCCCN(C(=O)c1ccccc1)c1nc(-c2ccc(OC)cc2)cs1 | -2 | 0 | -2 | -4 | 10 | -6
CC(O)(c1cccc(F)c1)c1nc(-c2cccc(C#N)c2)cs1 (centres undefined) | -7 | 2 | 7 | 2 | -11 | -1
Cc1n[nH]c2ccccc2c1=O | 2 | 0 | 2 | 0 | -2 | 2
COc1ccccc1-c1nnc(NC(=O)CSc2nncn2C)s1 | -1 | 1 | 1 | -4 | 8 | -1
CC(C)C(=O)Nc1ccc(C(=O)Nc2ccc(S(=O)(=O)N3CCOCC3)cc2)cc1 | 6 | 1 | 4 | -3 | -1 | -2

High-throughput results deposited in PubChem BioAssay by The Scripps Research Institute Molecular Screening Center.
